{"source": "ChEMBL document CHEMBL3393017", "about": "“Flavokawains B and C, melanogenesis inhibitors, isolated from the root of Piper methysticum and synthesis of analogs” (Bioorg Med Chem Lett, 2015)", "key": {"Tyrosinase": {"molecular_target": "T1, Tyrosinase (Agaricus bisporus, UniProt O42713)", "T1 sequence (O42713 whole entry)": "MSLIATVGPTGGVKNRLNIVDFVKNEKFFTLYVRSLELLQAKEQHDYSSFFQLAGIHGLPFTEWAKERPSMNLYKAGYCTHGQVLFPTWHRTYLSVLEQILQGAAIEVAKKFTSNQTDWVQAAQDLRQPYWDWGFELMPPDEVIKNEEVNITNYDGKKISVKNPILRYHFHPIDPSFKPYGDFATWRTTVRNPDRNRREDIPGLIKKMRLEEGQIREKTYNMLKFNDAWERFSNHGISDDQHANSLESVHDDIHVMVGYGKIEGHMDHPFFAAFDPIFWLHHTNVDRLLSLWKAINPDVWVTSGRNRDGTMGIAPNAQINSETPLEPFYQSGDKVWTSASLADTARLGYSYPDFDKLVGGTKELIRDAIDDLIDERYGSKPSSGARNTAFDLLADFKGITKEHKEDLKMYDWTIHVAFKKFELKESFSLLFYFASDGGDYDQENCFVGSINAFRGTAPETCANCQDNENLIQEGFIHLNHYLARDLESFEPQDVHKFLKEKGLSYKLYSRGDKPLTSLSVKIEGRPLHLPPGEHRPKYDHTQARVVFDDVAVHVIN", "assay": "Inhibition of mushroom tyrosinase using L-tyrosine as substrate after 20 mins by microplate reader"}, "[1]": {"assay": "(§1) Antimelanogenic activity in mouse B16F10 cells assessed as inhibition of melanin production after 4 days", "assay_type": "functional, cell-based", "conditions": "B16-F10, 96 h; call rule not given here", "how_it_was_run": "(§2)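 MSH-activated B16 melanoma cells were treated in triplicate, with the medium changed daily. After 4 d the cells were lysed in 1 N NaOH, and relative melanin in the lysate was read at 400 nm. Compounds were screened at 10 ppm, and those giving >50% inhibition were retested at other concentrations to derive IC50. Viability was checked by crystal violet staining read at 590 nm.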"}, "B16-F10": {"tested_on": "B16-F10", "assay": "as §1", "assay_type": "functional, cell-based", "how_it_was_run": "as §2"}}, "data": [{"smiles": "COc1cc(O)c(C(=O)/C=C/c2ccc(O)c(O)c2)c(OC)c1", "values": [{"measurement": "IC50", "setting": "Tyrosinase", "result": "Not Active"}, {"measurement": "IC50", "setting": "[1]", "result": 31.6, "unit": "µM"}]}, {"smiles": "COc1cc(O)c(C(=O)/C=C/c2ccc(O)cc2)c(OC)c1", "note": "[FLAVOKAWAIN C]", "values": [{"measurement": "IC50", "setting": "Tyrosinase", "result": "Not Active"}, {"measurement": "IC50", "setting": "[1]", "result": 6.9, "unit": "µM"}, {"measurement": "inhibition", "setting": "B16-F10", "result": "Dose-dependent effect"}]}, {"smiles": "CCc1ccccc1/C=C/C(=O)c1c(O)cc(OC)cc1OC", "values": [{"measurement": "IC50", "setting": "Tyrosinase", "result": "Not Active"}, {"measurement": "IC50", "setting": "[1]", "result": 2.5, "unit": "µM"}]}, {"smiles": "COc1cc(O)c(C(=O)/C=C/c2ccc(O)cc2O)c(OC)c1", "values": [{"measurement": "IC50", "setting": "Tyrosinase", "result": "Not Active"}, {"measurement": "IC50", "setting": "[1]", "result": 3.4, "unit": "µM"}]}, {"smiles": "COc1cc(O)c(C(=O)/C=C/c2ccccc2O)c(OC)c1", "values": [{"measurement": "IC50", "setting": "Tyrosinase", "result": "Not Active"}, {"measurement": "IC50", "setting": "[1]", "result": 2.3, "unit": "µM"}]}, {"smiles": "COc1cc(O)c(C(=O)/C=C/c2cccc(O)c2)c(OC)c1", "values": [{"measurement": "IC50", "setting": "Tyrosinase", "result": "Not Active"}, {"measurement": "IC50", "setting": "[1]", "result": 9.9, "unit": "µM"}]}, {"smiles": "COc1ccc(/C=C/C(=O)c2c(O)cc(OC)cc2OC)c(OC)c1", "values": [{"measurement": "IC50", "setting": "Tyrosinase", "result": "Not Active"}]}, {"smiles": "COc1cc(O)c(C(=O)/C=C/c2ccccc2C(C)C)c(OC)c1", "values": [{"measurement": "IC50", "setting": "Tyrosinase", "result": "Not Active"}, {"measurement": "IC50", "setting": "[1]", "result": 2.7, "unit": "µM"}]}, {"smiles": "COc1ccc(/C=C/C(=O)c2c(O)cc(OC)cc2OC)cc1", "note": "[FLAVOKAWAIN A]", "values": [{"measurement": "IC50", "setting": "Tyrosinase", "result": "Not Active"}]}, {"smiles": "O=c1cc(CO)occ1O", "note": "[KOJIC ACID]", "values": [{"measurement": "IC50", "setting": "[1]", "result": "> 500", "unit": "µM"}]}, {"smiles": "COc1cc(O)c(C(=O)/C=C/c2c(C)cccc2C)c(OC)c1", "values": [{"measurement": "IC50", "setting": "Tyrosinase", "result": "Not Active"}, {"measurement": "IC50", "setting": "[1]", "result": 9.9, "unit": "µM"}]}, {"smiles": "COc1cc(O)c(C(=O)/C=C/c2ccccc2)c(OC)c1", "note": "[FLAVOKAWAIN B]", "values": [{"measurement": "IC50", "setting": "Tyrosinase", "result": "Not Active"}, {"measurement": "IC50", "setting": "[1]", "result": 7.7, "unit": "µM"}, {"measurement": "inhibition", "setting": "B16-F10", "result": "Dose-dependent effect"}]}, {"smiles": "COc1cc(O)c(C(=O)/C=C/c2ccccc2OC)c(OC)c1", "values": [{"measurement": "IC50", "setting": "Tyrosinase", "result": "Not Active"}, {"measurement": "IC50", "setting": "[1]", "result": 3.8, "unit": "µM"}]}, {"smiles": "COc1cc(O)c(C(=O)/C=C/c2ccccc2C)c(OC)c1", "values": [{"measurement": "IC50", "setting": "Tyrosinase", "result": "Not Active"}, {"measurement": "IC50", "setting": "[1]", "result": 3, "unit": "µM"}]}, {"smiles": "COc1cccc(/C=C/C(=O)c2c(O)cc(OC)cc2OC)c1", "values": [{"measurement": "IC50", "setting": "Tyrosinase", "result": "Not Active"}, {"measurement": "IC50", "setting": "[1]", "result": 3.1, "unit": "µM"}]}]}
